We go through 14 molecules from PMC11617404 (iScience, 2024).

In data set [1] the test system is HepG2 cells. Description: ECAR and OCR during glycolytic stress test. Format: cell-based, human. The note with it: 1 h glucose starvation, 10 mM glucose, 10 μM oligomycin, 100 mM 2-DG. Summed up: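 HepG2 cells in Seahorse plates were transfected the next day with the sensor or its null variant. At 24 h they were glucose-starved for 1 h in XF DMEM (pH 7.4, 2 mM glutamine, no glucose, no phenol red) in a CO2-depleted incubator, and the medium was renewed. Additions: 10 mM glucose, 10 μM oligomycin, then 100 mM 2-DG in two 50 mM steps. OCR (pmol O2/min) was normalized to cell number by BCA protein assay; n = 3.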

In data set [2] the target is T1, HYlight (Bacillus subtilis, UniProt O32253). Description: Titration of purified HYlight with oligomycin or 2-DG. Format: binding. The settings on record: increasing concentrations, Figure S1E.
The test system of data set [3] is HepG2 cells. Kind of data set: Gluconeogenesis induction with FBP1 or PFK inhibition, HYlight imaging. Format: cell-based, human. Summed up:
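HepG2 cells were kept in DMEM Glutamax with 25 mM lactate and 0.65 mM pyruvate. After transfection, 50 μM dexamethasone and 100 nM glucagon were added; normal medium served as comparison. The PFK inhibitor (20 μM) was given 24 h before the assay, and the FBP1 inhibitor (20 μM) acutely. After 1 h glucose starvation, cells were imaged with dexamethasone and glucagon (60 min each), FBP1 inhibitor (30 min), then 15 mM glucose (25 min). Read-out was 488/405 nm ratio; n ≥ 3, 50 cells each.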

Data set [4] concerns the target T1, HYlight. Kind of data set: Dihydroxyacetone phosphate competition assay on purified HYlight. Format: binding. The note with it: purified HYlight in the presence of 100 μM FBP, Figure 5D. The gist of the method:
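Protein was IPTG-induced (0.5 mM, overnight, 30°C), purified by Ni2+ affinity and size exclusion, and used at 200 nM. DHAP was titrated with or without 100 μM FBP, and with or without cytosolic ionic strength (140 mM K+, 12 mM Na+) plus a metabolic mix. Excitation was scanned 350–520 nm with emission at 560 nm, 25°C. Ratio R = F500/F400, ΔR/R0 = (Rt−Rt=0)/Rt=0; n = 3.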

For data set [5], the target named is T1, HYlight. Kind of data set: Titration of purified recombinant HYlight, excitation ratio F500/F400. Format: binding. The note with it: for maximum fluorescence ratio: purified HYlight, titration from low μM to mM range, Figure 5C; for average fluorescence ratio: 1 μM FBP, Figure 6D; for maximum ratiometric value (fluorescence ratio): Figure 6A; for fluorescence ratio (maximum): Figure 7A. The gist of the method: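 Purified sensor (200 nM) was scanned at excitation 350–520 nm, emission 560 nm, 25°C, with ratio F500/F400. For ionic strength, protein in TBS (0 mM NaCl, 50 mM Tris-HCl pH 7.6) was titrated with FBP and NaCl 0–150 mM. The buffer series compared 25 mM MES/CHES/HEPES, PBS and Britton-Robinson pH 8, pH-adjusted with NaOH; n = 3.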

Data set [6] deals with primary mouse hepatocytes. Kind of data set: Hypoxia induction assay. The settings on record: 1 mM overnight, 1 h starvation. Format: cell-based. Summed up:
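Transfected primary mouse hepatocytes received 1 mM DMOG 24 h before and during the assay, with DMSO as blank. After 1 h glucose starvation they were given 20 mM glucose (35 min), a further 20 mM glucose (10 min), then 100 mM 2-DG (10 min), with the 488/405 nm ratio recorded.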

The test system of data set [7] is HepG2 cells. Description: Hypoxia induction assay. The note with it: 1 mM overnight, 1 h starvation. Format: cell-based, human. Summed up: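 Transfected HepG2 cells received 1 mM DMOG 24 h before the assay, kept throughout, with DMSO as blank. After 1 h glucose starvation, cells were imaged for 30 min after 10 mM glucose, following the 488/405 nm ratio. n ≥ 5, 50 cells per replicate.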

In data set [8] the target is T1, HYlight. Kind of data set: Metal binding assay on purified HYlight. The settings on record: 150 mM NaCl or KCl, 0.1 mM EDTA.
A further data set deals with aldolase. The note with it: cited from earlier work.
A short description of data set [9]: FBP quantification with HYlight in primary mouse hepatocytes. Format: cell-based. The gist of the method:
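Hepatocytes were transfected with HYlight plasmid 2 h after seeding; medium was replaced 12 h later. Cells were glucose-starved 1 h in glucose-free Seahorse XF DMEM (pH 7.4, 2 mM glutamine), then given 10 mM glucose. Confocal 488/405 ratios were normalized to post-2-DG values and read against an in vitro FBP curve (ΔR/R10) mimicking ionic strength and metabolic competition. n = 3, ≥50 cells each.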

For the next data set, the system named is PFK-1. The note with it: PFK-1 toward FBP; ref BRENDA:EC2.7.1.11; Zheng and Kemp[47]; cited from earlier work.
Another data set has as its system FBPase-1. The settings on record: FBPase-1 for FBP, gluconeogenic conditions; cited from earlier work.
Data set [10] deals with HepG2 cells. Description: FBP added to the media of non-permeabilized HepG2 cells expressing HYlight. Format: cell-based, human. The note with it: intact HepG2 cells, increasing FBP in the media, no saponin.
Data set [11] has as its target T1, HYlight. The settings on record: cited from earlier work.
In data set [12] the test system is HepG2, HLE, and Huh6 cells. Kind of data set: Glucose titration, HYlight confocal imaging in hepatoma cell lines. Format: cell-based, human. The gist of the method:
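Hepatoma lines expressing codon-optimized cytosolic sensor (Lipofectamine, medium changed at 24 h) were glucose-starved for 1 h in XF DMEM pH 7.4 without glucose. They were imaged 10 min, then given increasing glucose every 10 min up to 40 mM, then 50 mM 2-DG. The 488/405 nm confocal ratio was min-max normalized, and the Hill coefficient was taken from ratio versus glucose; n = 3, ≥50 cells each.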

The subject of a further data set is HLE cells. Kind of data set: Glycolytic stress test, HYlight confocal imaging in HLE cells. Format: cell-based, human. The settings on record: after the addition of 10 mM glucose. The gist of the method:
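Transfected HLE cells were glucose-starved for 1 h in XF DMEM pH 7.4 (2 mM glutamine, no glucose) and imaged 10 min. They then received 10 mM glucose for 30 min, 2.5 μM oligomycin for 30 min and 50 mM 2-DG for 30 min. The 488/405 nm ratio was followed over time and min-max normalized.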

In data set [13] the test system is primary mouse hepatocytes. Description: Glucose titration, HYlight confocal imaging in primary mouse hepatocytes. Format: cell-based. The settings on record: 1 h glucose starvation, glucose 0–40 mM added every 10 min. The gist of the method: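 Hepatocytes were isolated by two-step collagenase perfusion via the vena cava and cultured in William's medium with 10% FBS and 10 mM HEPES. They were transfected 2 h after seeding, with medium changed at 12 h. After 1 h starvation in glucose-free XF DMEM pH 7.4, cells were imaged 10 min, given glucose in steps every 10 min to 40 mM, then 100 mM 2-DG. The 488/405 nm ratio was recorded; n = 3, ≥50 cells each.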

Data set [14] has as its target T1, HYlight. Kind of data set: Phosphate titration assay on purified HYlight. Format: binding. The gist of the method: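 Purified sensor (200 nM) or null variant was tested in SEC buffer pH 8 with TBS or PBS. Separately, 200 mM Sorensen's phosphate pH 8 was titrated from the nM to mM range into sensor in 50 mM Tris pH 8, with or without 100 μM FBP, keeping conductivity constant. Excitation was scanned 350–520 nm, emission 560 nm, 25°C; read-out was the F500/F400 ratio change; n = 3.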

T1 sequence (O32253 96-340, other chains not shown): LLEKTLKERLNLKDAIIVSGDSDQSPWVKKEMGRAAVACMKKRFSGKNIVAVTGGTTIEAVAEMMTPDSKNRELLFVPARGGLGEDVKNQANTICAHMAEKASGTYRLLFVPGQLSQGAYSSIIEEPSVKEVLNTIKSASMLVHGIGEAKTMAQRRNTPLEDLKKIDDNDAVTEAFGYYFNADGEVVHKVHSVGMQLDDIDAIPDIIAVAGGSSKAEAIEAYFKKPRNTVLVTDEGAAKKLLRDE

As to `O=CC[C@@H](O)[C@H](O)[C@H](O)CO` [2-DG, 2-deoxy-D-glucose], in the data set on HepG2 cells [1], the “change of oxygen consumption rate (OCR)” value is reported as “increase in the OCR”. At HYlight [2], the “direct effect on ratiometric response of purified HYlight” value is reported as “do not directly interact with HYlight”.

Turning to `O=C(/C=C/c1cccnc1)c1ccncc1` [3PO, (2E)-3-(3-Pyridinyl)-1-(4-pyridinyl)-2-propen-1-one], the “decrease in FBP levels after glucose addition” value in the data set on HepG2 cells [3] (20 μM, 24 h treatment, gluconeogenic media) was “not observed”. Besides, the “FBP levels (HYlight ratio) after glucose addition” value in the data set on HepG2 cells [3] (20 μM, 24 h treatment, normal media) is reported as “significant decrease in the FBP levels”.

Regarding `O=S(=O)(Nc1nc2cc(Cl)ccc2o1)c1cc(Cl)ccc1Cl` [5-chloro-2-(N-(2,5-dichlorobenzenesulfonamide))-benzoxazole], in the data set on HepG2 cells [3] (20 μM inhibitor, gluconeogenic medium, 15 mM glucose), the “FBP level (HYlight ratio) after glucose addition” value is “increase of FBP to levels comparable to those seen with standard media”.

As to `O=C(CO)COP(=O)(O)O` [DHAP, dihydroxyacetone phosphate], the “DHAP concentration at which significant competition was observed” value at HYlight [4] was “above 2.5 mM”. Moreover, on HYlight [5], the maximum fluorescence ratio was 0.75.

For the molecule `COC(=O)CNC(=O)C(=O)OC` [DMOG, dimethyloxalylglycine], the “basal fluorescence (HYlight ratio)” value (in data set [6]; in the data set on HepG2 cells [7]) was “significant increase in basal fluorescence” throughout. The “response to glucose (HYlight ratio)” value (in data set [6]; with HepG2 cells [7]) was “diminished or absent response to glucose” each time.

As for `O=C(O)CN(CCN(CC(=O)O)CC(=O)O)CC(=O)O` [EDTA, ethylenediaminetetraacetic acid], the “effect on response and apparent KD value of HYlight for FBP” value (shortened to “effect on response and apparent KD value”) at HYlight [8] is given as “did not alter the response or the apparent KD value”.

Regarding `O=C(COP(=O)(O)O)[C@@H](O)[C@H](O)[C@H](O)COP(=O)(O)O` [FBP, fructose 1,6-bisphosphate], the specificity constant in the data set with aldolase (aldolase for FBP) is 4.7 mM⁻^1s⁻^1; in the data set on FBPase-1, 23 mM⁻^1s⁻^1. The “FBP concentration in primary mouse hepatocytes (HYlight)” value in data set [9] (after 10 mM glucose) stood at 21 µM; in data set [9] (before glucose addition), 15 µM. Also, in the data set on PFK-1, the turnover rate is 111 s⁻¹. For the same molecule, the “entry of FBP from the media into cells (HYlight ratio unchanged)” value in the data set on HepG2 cells [10] is “could not cross the membrane”. Further, the average fluorescence ratio is listed as 1.87 on HYlight [5] (TBS with 0 mM NaCl) and 0.94 on HYlight [5] (TBS with 150 mM NaCl). For the same molecule, the results for the “maximum ratiometric value (fluorescence ratio)” value at HYlight [5] (Britton-Robinson phosphate buffer), on HYlight [5] (MES-CHES-HEPES buffer) and on HYlight [5] (PBS) were 1, approximately 3 and 2, respectively. Further, the “fluorescence ratio (maximum)” value at HYlight [5] (CIS (140 mM KCl and 12 mM NaCl)) is 3.5; on HYlight [5] (CIS + metabolic mix solution) it was 3.5; at HYlight [5] (working buffer, 125 mM NaCl) it was 2. Besides, the maximum fluorescence ratio at HYlight [5] was determined as 2.

`[K+]` [K^+]: at HYlight [8], the “effect on response and apparent KD value” value was “did not alter the response or the apparent KD value”.

Take `[Na+]` [Na^+]: the “effect on response and apparent KD value” value at HYlight [8] is “did not alter the response or the apparent KD value”.

Consider `O=P(O)(O)OC[C@H]1O[C@@](CO)(OP(=O)(O)O)[C@@H](O)[C@@H]1O` [fructose 2,6-bisphosphate], for which the “binding to HYlight” value at HYlight [11] was “can also bind”.

As for `OC[C@H]1OC(O)[C@H](O)[C@@H](O)[C@@H]1O` (stereo partly shown) [glucose], the “glucose concentration needed for HYlight changes” value in data set [12] (1 h glucose starvation, glucose 0–40 mM added every 10 min) is on record as 5 mM. In data set [12] (HLE, HepG2, Huh6 cell lines and primary mouse hepatocytes, Figure 1C), the “hill coefficient of HYlight ratio against glucose concentration” value is “approximately 1”. The “change of oxygen consumption rate (OCR)” value in the data set on HepG2 cells [1] is “decrease in oxygen consumption”. Moreover, the “time to maximum HYlight response” value with HLE cells is reported as 30 min. The “glucose concentration after which HYlight changes were detected” value in data set [13] is recorded as 20 mM.

As to `O=CC(O)COP(=O)(O)O` (stereo not shown) [glyceraldehyde 3-phosphate], the turnover rate in the data set with aldolase (aldolase toward glyceraldehyde 3-phosphate, ref BRENDA:EC4.1.2.13, Plater et al.[48]) is 8.2 s⁻¹.

For the molecule `CC[C@H]1/C=C/C=C/C[C@@H](C)[C@H](O)[C@@](C)(O)C(=O)[C@@H](C)[C@H](O)[C@@H](C)C(=O)[C@@H](C)[C@H](O)[C@@H](C)/C=C/C(=O)O[C@@H]2[C@H](C)[C@H](CC1)O[C@]1(CC[C@H](C)[C@H](C[C@@H](C)O)O1)[C@H]2C` [oligomycin, Oligomycin A], the “change of oxygen consumption rate (OCR)” value in the data set on HepG2 cells [1] is reported as “decrease in oxygen consumption”. At HYlight [2], the “direct effect on ratiometric response of purified HYlight” value was “do not directly interact with HYlight”.

phosphate: on HYlight [14] (in the absence of FBP), the “effect of phosphate titration on 500/400 fluorescence ratio” value is listed as “increase in the 500/400 fluorescence ratio”. In addition, the “effect of phosphate titration on fluorescence response” value at HYlight [14] (in the presence of 100 μM FBP) was “decrease in fluorescence response”.
